Measurements of several laboratories.
Lines come from different studies, so protocols differ.
Target: Phosphorylase b kinase gamma catalytic chain, liver/testis isoform (PHKG2, Homo sapiens, UniProt P15735)
Sequence (P15735 1-406, as in one of the studies): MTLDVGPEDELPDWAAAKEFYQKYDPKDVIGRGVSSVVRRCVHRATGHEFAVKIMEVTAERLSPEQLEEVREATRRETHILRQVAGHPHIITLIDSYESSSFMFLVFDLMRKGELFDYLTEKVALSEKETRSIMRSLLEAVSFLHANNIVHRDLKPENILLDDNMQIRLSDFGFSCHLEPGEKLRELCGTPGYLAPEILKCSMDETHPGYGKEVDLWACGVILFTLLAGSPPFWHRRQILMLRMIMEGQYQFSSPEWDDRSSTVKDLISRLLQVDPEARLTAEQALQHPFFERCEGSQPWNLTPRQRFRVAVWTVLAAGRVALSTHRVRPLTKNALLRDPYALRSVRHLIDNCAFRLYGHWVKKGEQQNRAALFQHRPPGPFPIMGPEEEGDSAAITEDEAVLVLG

Compound	effect on	method	tested at	remaining binding [%]
C[C@@H]1CCN(c2nccc(-c3cnn4ncccc34)n2)C1	binding	–	1 µM	72
Cc1cnc(Nc2ccc(C(=O)N3CCC(N4CCCC4)CC3)cc2)nc1-c1cc2ccccc2s1	binding	competition with immobilised ligand	1 µM	51
CN(C)C(=O)Cn1cc(-c2nc([C@@](C)(c3ccc(-c4cnc(N)nc4)cc3)C3CC3)no2)cn1	cell-free assay	competition with immobilised ligand	1 µM	80
FC(F)(F)Oc1cccc(-c2cnc3ccc(-c4ccncc4)nn23)c1	cell-free assay	competition with immobilised ligand	5 µM	22
O=C(N1CCS(=O)(=O)CC1)N1C[C@H](c2ccc(OC(F)(F)F)cc2)C[C@H](c2nc(C3CC3)no2)C1	cell-free assay	competition with immobilised ligand	1 µM	100
COc1cnc(Nc2cccc(S(N)(=O)=O)c2)nc1N1CCN(c2ccccc2)CC1	binding	competition with immobilised ligand	1 µM	82
Cc1c[nH]c2nccc(Oc3c(F)cc(Nc4cc(Cl)nc(N)n4)cc3F)c12	cell-free assay	competition with immobilised ligand	0.1 µM	89
Nc1ncc2c(n1)-c1c([nH]c3ccc(C#CC4CC4)cc13)CCCC2	binding	competition with immobilised ligand	1 µM	100
CN(c1nccc(-c2cnn3ncccc23)n1)C1CC1	binding	–	1 µM	81
O=C(Nc1ccc(Oc2ccc(F)cc2)cc1)N1CCc2ncccc2[C@H]1c1ccc(F)cc1	cell-free assay	competition with immobilised ligand	1 µM	100
N[C@H]1CCN(c2nccc(-c3cnn4ncccc34)n2)C1	binding	–	1 µM	77
O=C(c1ccc(Nc2nccc(-c3cc4ccccc4s3)n2)cc1)N1CCC(N2CCCC2)CC1	binding	competition with immobilised ligand	1 µM	64
F[C@@H]1CCN(c2nccc(-c3cnn4ncccc34)n2)C1	binding	–	1 µM	100
N#CC1(c2ccccn2)CCN(Cc2cc(C(=O)N3CCCC3)c(=O)n3ccccc23)CC1	cell-free assay	competition with immobilised ligand	1 µM	85
COc1ccnn2ncc(-c3ccnc(N(C)C)n3)c12	binding	–	1 µM	82
O=C(Nc1c[nH]nc1C(=O)NC1CCNCC1)c1cc(F)cc(F)c1	binding	competition with immobilised ligand	1 µM	100
CCN1CCN(Cc2ccc(C(=O)Nc3ccc(C)c(Oc4ccc5c(c4)CC(=O)N5)c3)cc2C(F)(F)F)CC1	binding	competition with immobilised ligand	1 µM	100
CN(C)c1nccc(-c2cnn3ncccc23)n1	binding	–	1 µM	86
O=C(c1ccc(Nc2ncc(Cl)c(-c3ccc(Cl)s3)n2)cc1)N1CCC(N2CCCC2)CC1	binding	competition with immobilised ligand	1 µM	66
CNC(=O)Nc1ccc2c(c1)[C@@]1(CC2)OC(=O)N(CC(=O)N(Cc2ccc(F)cc2)[C@@H](C)C(F)(F)F)C1=O	cell-free assay	competition with immobilised ligand	1 µM	100
C=CC(=O)N1CCC(C(=O)NCC(=O)N2CCN(c3nc(-c4cnc(N)nc4C(F)F)nc(N4CCOCC4)n3)CC2)CC1	binding	competition with immobilised ligand	1 µM	89
